Assay [1] deals with T1, Retinoic acid receptor gamma (Homo sapiens, UniProt P13631).
T1 sequence (P13631 whole entry): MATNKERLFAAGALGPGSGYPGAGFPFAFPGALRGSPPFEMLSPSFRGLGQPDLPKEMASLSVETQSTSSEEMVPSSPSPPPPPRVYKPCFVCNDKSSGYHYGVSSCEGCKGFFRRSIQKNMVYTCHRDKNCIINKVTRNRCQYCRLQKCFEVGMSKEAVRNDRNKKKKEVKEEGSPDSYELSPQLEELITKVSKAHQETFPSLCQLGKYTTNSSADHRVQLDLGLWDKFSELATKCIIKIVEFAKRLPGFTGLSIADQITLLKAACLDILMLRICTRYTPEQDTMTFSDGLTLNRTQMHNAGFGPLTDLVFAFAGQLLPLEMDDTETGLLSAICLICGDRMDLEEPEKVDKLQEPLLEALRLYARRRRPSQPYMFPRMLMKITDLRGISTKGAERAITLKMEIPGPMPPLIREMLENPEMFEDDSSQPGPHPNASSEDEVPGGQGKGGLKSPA
The assay can be described thus: Inhibition of [3H]ATRA binding to Retinoic acid receptor RAR gamma. A digest of the protocol: (§1)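 Receptors expressed recombinantly in a baculovirus system. Binding was measured by competition against 5 nM [3H]-all-trans-RA. Ki was calculated by the Cheng–Prusoff method.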

Assay [2] deals with T2, Retinoic acid receptor alpha (Homo sapiens, UniProt P10276).
T2 sequence (P10276 whole entry): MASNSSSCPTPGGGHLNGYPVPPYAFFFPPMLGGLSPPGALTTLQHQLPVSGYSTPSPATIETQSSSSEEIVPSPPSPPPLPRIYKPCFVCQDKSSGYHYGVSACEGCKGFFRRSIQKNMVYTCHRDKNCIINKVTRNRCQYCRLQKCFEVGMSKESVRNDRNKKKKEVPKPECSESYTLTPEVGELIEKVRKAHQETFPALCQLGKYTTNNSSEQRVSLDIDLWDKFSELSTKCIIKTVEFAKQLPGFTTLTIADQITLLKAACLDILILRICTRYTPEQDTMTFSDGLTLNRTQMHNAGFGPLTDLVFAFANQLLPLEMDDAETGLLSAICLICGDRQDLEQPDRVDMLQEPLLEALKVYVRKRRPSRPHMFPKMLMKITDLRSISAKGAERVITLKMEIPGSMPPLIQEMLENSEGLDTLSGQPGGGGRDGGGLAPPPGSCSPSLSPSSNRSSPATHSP
The assay can be described thus: Transcriptional activation of Retinoic acid receptor RAR alpha. A digest of the protocol:
(§2)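 CV-1 cells were transiently cotransfected with the receptor expression vector, a ΔMTV-TREp-Luc reporter and an RSV-β-Gal internal control, then incubated with compound (log dilutions, 1 x 10^-12 to 1 x 10^-5 M). Luciferase was normalized by β-galactosidase. Response is % of the all-trans-RA maximum, giving EC50. Three experiments, triplicates at each concentration.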

Assay [3] addresses T3, Retinoic acid receptor RXR-beta (Homo sapiens, UniProt P28702).
T3 sequence (P28702 whole entry): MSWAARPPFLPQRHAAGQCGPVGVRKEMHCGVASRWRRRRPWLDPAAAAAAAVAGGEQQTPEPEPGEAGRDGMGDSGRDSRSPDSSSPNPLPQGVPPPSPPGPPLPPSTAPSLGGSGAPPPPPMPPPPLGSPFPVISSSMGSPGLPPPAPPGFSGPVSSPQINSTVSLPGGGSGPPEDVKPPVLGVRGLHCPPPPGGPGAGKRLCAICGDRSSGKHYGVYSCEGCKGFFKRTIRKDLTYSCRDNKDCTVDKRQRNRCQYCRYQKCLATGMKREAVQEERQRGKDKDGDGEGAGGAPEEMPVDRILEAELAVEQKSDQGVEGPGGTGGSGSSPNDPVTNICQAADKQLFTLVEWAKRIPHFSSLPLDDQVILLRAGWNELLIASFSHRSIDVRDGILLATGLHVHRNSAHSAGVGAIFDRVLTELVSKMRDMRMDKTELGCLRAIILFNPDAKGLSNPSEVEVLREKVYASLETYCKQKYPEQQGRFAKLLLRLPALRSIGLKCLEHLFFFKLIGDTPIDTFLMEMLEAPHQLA
Nature of the assay: Transcriptional activation of Retinoid X receptor RXR beta. The method, boiled down: (§3)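 In transiently cotransfected CV-1 cells, the receptor vector was paired with a reporter (RXRβ: CPRE-tk-Luc; RXRγ: CRBPII-tk-Luc) plus an RSV-β-Gal internal control. Compound was tested at 1 x 10^-12 to 1 x 10^-5 M in log dilutions. Luciferase was corrected by β-galactosidase and expressed as % of the 9-cis-RA maximum to give EC50. Three experiments, triplicate points.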

Assay [4] addresses T4, Retinoic acid receptor beta (Homo sapiens, UniProt P10826).
T4 sequence (P10826 whole entry): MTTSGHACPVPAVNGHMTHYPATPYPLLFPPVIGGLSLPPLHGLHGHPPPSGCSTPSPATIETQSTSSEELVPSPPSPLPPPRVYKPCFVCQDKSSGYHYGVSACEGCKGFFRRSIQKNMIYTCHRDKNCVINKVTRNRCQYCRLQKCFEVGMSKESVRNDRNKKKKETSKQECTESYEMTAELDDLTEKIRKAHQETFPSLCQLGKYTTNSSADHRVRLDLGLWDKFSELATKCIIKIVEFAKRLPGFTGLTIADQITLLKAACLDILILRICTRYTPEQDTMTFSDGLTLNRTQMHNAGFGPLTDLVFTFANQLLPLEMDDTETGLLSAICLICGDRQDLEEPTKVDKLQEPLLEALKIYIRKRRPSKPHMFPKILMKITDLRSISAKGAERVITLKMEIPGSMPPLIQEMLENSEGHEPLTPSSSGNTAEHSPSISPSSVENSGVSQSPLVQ
Nature of the assay: Transcriptional activation of Retinoic acid receptor RAR beta. A digest of the protocol: as §2

The target of assay [5] is T4, Retinoic acid receptor beta. Nature of the assay: Inhibition of [3H]ATRA binding to Retinoic acid receptor RAR beta. A digest of the protocol:
as §1

Assay [6] deals with T2, Retinoic acid receptor alpha. The assay can be described thus: Inhibition of [3H]ATRA binding to Retinoic acid receptor RAR alpha. The method, boiled down: as §1
Assay [7] concerns the target T3, Retinoic acid receptor RXR-beta. Nature of the assay: Inhibition of [3H]-Targretin binding to Retinoid X receptor RXR beta. The method, boiled down: (§4)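 Recombinant receptors were expressed in a baculovirus system. Test ligands competed with [3H]Targretin (LGD1069) for binding. Ki values were derived by the Cheng–Prusoff method.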
The target in assay [8] is T1, Retinoic acid receptor gamma. The assay can be described thus: Transcriptional activation of Retinoic acid receptor RAR gamma. A digest of the protocol:
as §2

The target of assay [9] is T5, Retinoic acid receptor RXR-alpha (Homo sapiens, UniProt P19793).
T5 sequence (P19793 whole entry): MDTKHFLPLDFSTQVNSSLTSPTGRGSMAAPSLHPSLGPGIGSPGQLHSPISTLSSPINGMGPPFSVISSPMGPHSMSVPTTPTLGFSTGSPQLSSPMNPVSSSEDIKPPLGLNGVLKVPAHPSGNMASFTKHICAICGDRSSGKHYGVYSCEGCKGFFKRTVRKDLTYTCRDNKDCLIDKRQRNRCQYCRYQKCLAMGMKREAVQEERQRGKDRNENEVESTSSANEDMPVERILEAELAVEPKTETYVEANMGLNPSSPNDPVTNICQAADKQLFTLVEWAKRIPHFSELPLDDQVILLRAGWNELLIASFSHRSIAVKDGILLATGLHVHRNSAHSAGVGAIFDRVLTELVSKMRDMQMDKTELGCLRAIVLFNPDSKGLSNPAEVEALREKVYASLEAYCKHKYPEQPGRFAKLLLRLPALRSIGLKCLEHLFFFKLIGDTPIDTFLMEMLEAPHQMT
Nature of the assay: Transcriptional ativation of Retinoid X receptor RXR alpha.

Assay [10] deals with T6, Retinoic acid receptor RXR-gamma (Homo sapiens, UniProt P48443).
T6 sequence (P48443 whole entry): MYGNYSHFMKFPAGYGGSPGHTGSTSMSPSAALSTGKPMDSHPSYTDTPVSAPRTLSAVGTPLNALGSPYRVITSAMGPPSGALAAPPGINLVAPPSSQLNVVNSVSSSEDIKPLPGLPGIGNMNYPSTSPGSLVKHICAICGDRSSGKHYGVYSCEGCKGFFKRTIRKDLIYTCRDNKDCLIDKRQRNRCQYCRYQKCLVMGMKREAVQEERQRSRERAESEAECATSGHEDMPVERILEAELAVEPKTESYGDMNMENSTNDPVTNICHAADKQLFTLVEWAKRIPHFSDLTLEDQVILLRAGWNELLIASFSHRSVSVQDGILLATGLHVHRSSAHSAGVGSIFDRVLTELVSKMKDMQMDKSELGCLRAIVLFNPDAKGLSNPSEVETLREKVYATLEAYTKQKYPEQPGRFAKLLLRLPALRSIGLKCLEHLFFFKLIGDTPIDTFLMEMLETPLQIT
Nature of the assay: Inhibition of [3H]targretin binding to Retinoid X receptor RXR gamma. The method, boiled down: as §4

The target in assay [11] is T6, Retinoic acid receptor RXR-gamma. Nature of the assay: Transcriptional activation of Retinoid X receptor RXR gamma. A digest of the protocol:
as §3

Assay [12] has as its target T5, Retinoic acid receptor RXR-alpha. Nature of the assay: Inhibition of [3H]targretin binding to Retinoid X receptor RXR alpha.

Three compounds from ChEMBL document CHEMBL1129272, “Identification of the first retinoid X, receptor homodimer antagonist” (J Med Chem, 1996) can be followed below.

pEC50, pKi: −log10 of the molar value.

As to `COc1cc2c(cc1\C(C)=C/C=C/C(C)=C/C(=O)O)C(C)(C)CCC2(C)C`, the pKi was 6.36 in [1]; 6.40 in assay [5]; 6.51 in [6]; 8.70 in assay [7]; 8.40 in assay [10]; 8.70 in assay [12]. Besides, the pEC50 in [2] was 7.40; in assay [3], 8.10; in assay [4] it was 8.10; in assay [8] it was 7.77; in assay [9], 8.30; in assay [11] it was 8.05.
In the case of `CCCOc1cc2c(cc1\C(C)=C/C=C/C(C)=C/C(=O)O)C(C)(C)CCC2(C)C`, the pKi was 5.22 in [1], 5.59 in assay [5], 5.75 in [6] and 8.05 in assay [7]. In addition, the pEC50 in assay [8] is 6.72.
For the compound `CCOc1cc2c(cc1\C(C)=C/C=C/C(C)=C/C(=O)O)C(C)(C)CCC2(C)C`, the negative logarithm of the Ki (pKi) in assay [1] was 5.38; in assay [5], 5.51; in assay [6] it was 5.59; in [7], 7.92; in assay [10], 7.77; in [12], 8.40. The pEC50 in assay [3] is 8.05; in assay [4], 7.51; in assay [8], 6.92; in assay [9], 8.10; in assay [11], 8.15.

As usually defined, the pKi is the Ki on a negative log10 scale, so that one unit is a factor of ten. A lower pKi goes with a high Ki. As usually defined, the pEC50 is −log10 of the EC50, conventionally taken in molar units.
